In ChEMBL document CHEMBL1157100, “The alkyl-connected 2-amino-6-vinylpurine (AVP) crosslinking agent for improved selectivity to the cytosine base in RNA” (Bioorg Med Chem, 2010):
The source made the active and inactive calls. No cut-off for these calls is given here.

What was measured:
Format in all cases: nucleic-acid assay
Nucleic Acid [1] = assay: Binding affinity to FAM-tagged r-(GAAAYAAGAGGAAAGA)-RNA assessed as crosslinking by PAGE
In short: (§1)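 Reactive ODN at 10 µM with 1 µM FAM-labeled target DNA or RNA in 100 mM NaCl, 50 mM MES pH 5 plus RNase OUT, mixed at 0 °C and then incubated at 37 °C. Reactions were stopped at set times with formamide/EDTA/bromophenol blue buffer. Products were resolved on 15% denaturing polyacrylamide gel with 7 M urea, and FAM band intensities were quantified to give crosslinking yield.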

Nucleic Acid [2] = assay: Binding affinity to FAM-tagged r-(GAAAYAAGAGGAAAGA)-RNA assessed as crosslinking at 10 uM by alkylation method; in short: as §1
Nucleic Acid [3] = assay: Binding affinity to FAM-tagged d-(GAAAYAAGAGGAAAGA)-DNA assessed as crosslinking at 10 uM by alkylation method; in short: as §1

Activity (Nucleic Acid [1]): Active
Activity (Nucleic Acid [2]): Active
Activity (Nucleic Acid [3]): Active
SMILES: CSCCc1nc(N)nc2c1ncn2CC[C@H]1C[C@H](OP(=O)(O)OC[C@H]2O[C@@H](n3cc(C)c(=O)[nH]c3=O)C[C@@H]2OP(=O)(O)OC[C@H]2O[C@@H](n3cc(C)c(=O)[nH]c3=O)C[C@@H]2OP(=O)(O)OC[C@H]2O[C@@H](n3ccc(N)nc3=O)[C@H](O)[C@@H]2OP(=O)(O)OC[C@H]2O[C@@H](n3cc(C)c(=O)[nH]c3=O)C[C@@H]2OP(=O)(O)OC[C@H]2O[C@@H](n3ccc(N)nc3=O)[C@H](O)[C@@H]2OP(=O)(O)OC[C@H]2O[C@@H](n3ccc(N)nc3=O)[C@H](O)[C@@H]2OP(=O)(O)OC[C@H]2O[C@@H](n3cc(C)c(=O)[nH]c3=O)C[C@@H]2OP(=O)(O)OC[C@H]2O[C@@H](n3cc(C)c(=O)[nH]c3=O)C[C@@H]2OP(=O)(O)OC[C@H]2O[C@@H](n3cc(C)c(=O)[nH]c3=O)C[C@@H]2OP(=O)(O)OC[C@H]2O[C@@H](n3ccc(N)nc3=O)[C@H](O)[C@@H]2OP(=O)(O)OC[C@H]2O[C@@H](n3cc(C)c(=O)[nH]c3=O)C[C@@H]2OP(=O)(O)O)[C@@H](COP(=O)(O)O[C@H]2C[C@H](n3cc(C)c(=O)[nH]c3=O)O[C@@H]2COP(=O)(O)O[C@H]2C[C@H](n3cc(C)c(=O)[nH]c3=O)O[C@@H]2COP(=O)(O)O[C@H]2C[C@H](n3cc(C)c(=O)[nH]c3=O)O[C@@H]2COP(=O)(O)O[C@H]2[C@@H](O)[C@H](n3ccc(N)nc3=O)O[C@@H]2CO)O1
